The source of these data is paper PMC7453568 (ACS Central Science, 2020).

The target of assay [1] is T1, KRAS^G12C (Homo sapiens, UniProt P01116, G12C). Put plainly: KRAS^G12C degradation, total KRAS levels by immunoblotting. The format is cell-based.
Assay [2] concerns the target T1, KRAS^G12C. Put plainly: KRAS^G12C engagement, band shift of PROTAC-conjugated KRAS on immunoblot. To be noted: 2.5 μM. The format is cell-based. The method, boiled down:
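KRAS was immunoblotted from independent wells harvested the same day. Engagement was the intensity of the higher-molecular-weight, PROTAC-modified band relative to unbound KRAS in DMSO samples. Mean ± SD, two biological replicates.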

In another assay the target is KRAS^G13D (Homo sapiens, UniProt P01116, G13D). Put plainly: KRAS engagement/degradation in HCT 116 cells. It counts as cell-based. To be noted: HCT 116 cells (heterozygous KRAS^G13D), up to 10 μM.
Another assay relates to pErk. Kind of assay: Erk signaling. It counts as cell-based, human. To be noted: for pErk: MIA PaCa-2 and NCI-H23 cells, 6 and 24 h. An outline of the steps: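 Human KRAS^G12C cancer cells were treated for 24 h over a degrader dose range (NCI-H2030, heterozygous NCI-H23). Separately, MIA PaCa-2 and NCI-H23 received degrader or parent covalent inhibitor for 6 and 24 h, and time courses used 2.5 μM degrader. pErk and total Erk were immunoblotted and quantified against DMSO-treated cells. Lysates came from independent wells harvested the same day. Time-course data: mean ± SD, two biological replicates.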

The test system of another assay is NCI-H2030 cells. Kind of assay: Cell viability assay. The format is cell-based, human. To be noted: homozygous NCI-H2030 cells, MTS, 72 h.
A further assay concerns NCI-H23 cells. Put plainly: Cell viability assay. To be noted: heterozygous NCI-H23 cells, MTS, 72 h. The format is cell-based, human.
Setting [3] is: MIA PaCa-2, NCI-H23 and SW1573 cells, 2.5 μM, 6-72 h time course.
Setting [4] is: NCI-H2030 cells, 2.5 μM, 24 h time course.

As a reminder, the Dmax is the greatest extent of degradation seen.

“Also recorded” adds a separate entry of the source. Some results are limits rather than exact numbers.

As for `C=C(F)C(=O)N1CCN(c2nc(OC[C@@H]3CCCN3CCCOCCC(=O)N[C@H](C(=O)N3C[C@H](O)C[C@H]3C(=O)NCc3ccc(-c4scnc4C)cc3)C(C)(C)C)nc3c2CCN(c2cccc4cccc(Cl)c24)C3)C[C@@H]1CC#N` [LC-2], the maximal degradation (Dmax) was about 75% at KRAS^G12C [1] (MIA PaCa-2, MIA PaCa-2 cells, KRAS^G12C +/+, 24 h); about 90% at KRAS^G12C [1] (NCI-H23, NCI-H23 cells, KRAS^G12C +/−, 24 h); about 40% at KRAS^G12C [1] (NCI-H358, NCI-H358 cells, KRAS^G12C +/−, 24 h); about 75% at KRAS^G12C [1] (NCI-H2030, NCI-H2030 cells, KRAS^G12C +/+, 24 h); about 90% at KRAS^G12C [1] (SW1573, SW1573 cells, KRAS^G12C +/+, 24 h). At KRAS^G12C [1] (setting [3]), the “duration of KRAS degradation” value is recorded as “sustained up to 72 h”. Moreover, the “time to maximal KRAS degradation” value on KRAS^G12C [1] (setting [3]) is at most 24 h. The same compound gave a KRAS degradation on KRAS^G12C [1] (NCI-H23 cells (heterozygous)) of over 50%. The “KRAS degradation with neddylation inhibition” value on KRAS^G12C [1] (NCI-H23 cells, 2.5 μM LC-2, 24 h) is recorded as “rescues; also recorded: rescued KRAS degradation”. Besides, at KRAS^G12C [1] (NCI-H23 cells, 2.5 μM, 72 h time course), the “KRAS^G12C level rebound” value is “began to rebound at 72 h”. The “KRAS^G12C levels with neddylation inhibitor MLN4924” value at KRAS^G12C [1] (NCI-H2030 cells, 1 μM MLN4924, 2.5 μM LC-2, 4 h) is “rescued KRAS^G12C levels”. In addition, the “KRAS^G12C levels with proteasome inhibitor epoxomicin” value on KRAS^G12C [1] (NCI-H2030 cells, 1 μM epoxomicin, 2.5 μM LC-2, 4 h) was “rescued KRAS^G12C levels”. Moreover, the “KRAS^G12C degradation” value at KRAS^G12C [1] (NCI-H2030 cells, 2.5 μM, 4 h) was about 65%. In addition, the “persistence of maximal degradation” value at KRAS^G12C [1] (setting [4]) was “persisted up to 24 h; also recorded: maintained up to 24 h”. In addition, at KRAS^G12C [1] (setting [4]), the “time to maximum degradation” value is listed as at most 8 h. Moreover, the “lowest concentration inducing maximal degradation of endogenous KRAS^G12C” value at KRAS^G12C [1] (NCI-H2030 cells, 24 h) is 2.5 µM. Besides, the “KRAS levels, dose response” value at KRAS^G12C [1] (NCI-H2030 cells, 24 h, increasing concentrations) is given as “degrades KRAS^G12C in a dose-dependent manner”. In addition, at KRAS^G12C [1] (SW1573 cells, 2.5 μM, 24 h time course), the “time to maximal degradation” value worked out at 12 h. For the same compound, at KRAS^G12C [2] (NCI-H2030 cells), the “time at which KRAS^G12C binding/engagement is seen” value is recorded as at most 1 h. Also, the “time at which KRAS engagement is seen” value at KRAS^G12C [2] (SW1573 cells) is given as at most 1 h. Also, at KRAS^G13D, the “engagement or degradation of KRAS^G13D” value is recorded as “No engagement or degradation”. The pErk result in the assay on pErk (2.5 μM) is “suppressed”. The “pErk signaling, dose response” value is “dose-dependent decrease” in the assay on pErk (NCI-H23 cells, 24 h) and “dose-dependent decrease” with pErk (NCI-H2030 cells, 24 h). In addition, in the assay on pErk (SW1573 cells, 2.5 μM, 24 h), the “pErk levels versus DMSO-treated cells” value was “significantly lower”. For the same compound, the “total Erk versus DMSO” value with pErk (SW1573 cells, 2.5 μM, all time points) is recorded as “increased”. Also, the “phosphorylated Erk” value in the assay on pErk (SW1573 cells, 2.5 μM, between 1 and 4 h) is on record as “inhibited”. The pErk levels entry with pErk (SW1573 cells, 2.5 μM, between 8 and 24 h) is on record as “rebounded”.
In the case of `C=C(F)C(=O)N1CCN(c2nc(OC[C@@H]3CCCN3C)nc3c2CCN(c2cccc4cccc(Cl)c24)C3)C[C@@H]1CC#N` [MRTX849], the pErk result with pErk (0.10 μM) is “suppressed”. Further, the “cell viability (antiproliferative potency)” value with NCI-H2030 cells and with NCI-H23 cells was “more antiproliferative” throughout.
